Measurements reported in ChEMBL document CHEMBL3108731, “A development of chimeric VEGFR2 TK inhibitor based on two ligand conformers from PDB: 1Y6A complex--medicinal chemistry consequences of a TKs analysis” (Eur J Med Chem, 2014).
Active and inactive are the calls of the source. The rule behind the calls is not given here.

Columns and labels:
[1] = target: Vascular endothelial growth factor receptor 2 (Homo sapiens, UniProt P35968); test: Inhibition of GST-tagged recombinant human VEGFR2 expressed in Sf9 cells by radiometric assay; format: cell-based
Sequence of Vascular endothelial growth factor receptor 2 (P35968 whole entry): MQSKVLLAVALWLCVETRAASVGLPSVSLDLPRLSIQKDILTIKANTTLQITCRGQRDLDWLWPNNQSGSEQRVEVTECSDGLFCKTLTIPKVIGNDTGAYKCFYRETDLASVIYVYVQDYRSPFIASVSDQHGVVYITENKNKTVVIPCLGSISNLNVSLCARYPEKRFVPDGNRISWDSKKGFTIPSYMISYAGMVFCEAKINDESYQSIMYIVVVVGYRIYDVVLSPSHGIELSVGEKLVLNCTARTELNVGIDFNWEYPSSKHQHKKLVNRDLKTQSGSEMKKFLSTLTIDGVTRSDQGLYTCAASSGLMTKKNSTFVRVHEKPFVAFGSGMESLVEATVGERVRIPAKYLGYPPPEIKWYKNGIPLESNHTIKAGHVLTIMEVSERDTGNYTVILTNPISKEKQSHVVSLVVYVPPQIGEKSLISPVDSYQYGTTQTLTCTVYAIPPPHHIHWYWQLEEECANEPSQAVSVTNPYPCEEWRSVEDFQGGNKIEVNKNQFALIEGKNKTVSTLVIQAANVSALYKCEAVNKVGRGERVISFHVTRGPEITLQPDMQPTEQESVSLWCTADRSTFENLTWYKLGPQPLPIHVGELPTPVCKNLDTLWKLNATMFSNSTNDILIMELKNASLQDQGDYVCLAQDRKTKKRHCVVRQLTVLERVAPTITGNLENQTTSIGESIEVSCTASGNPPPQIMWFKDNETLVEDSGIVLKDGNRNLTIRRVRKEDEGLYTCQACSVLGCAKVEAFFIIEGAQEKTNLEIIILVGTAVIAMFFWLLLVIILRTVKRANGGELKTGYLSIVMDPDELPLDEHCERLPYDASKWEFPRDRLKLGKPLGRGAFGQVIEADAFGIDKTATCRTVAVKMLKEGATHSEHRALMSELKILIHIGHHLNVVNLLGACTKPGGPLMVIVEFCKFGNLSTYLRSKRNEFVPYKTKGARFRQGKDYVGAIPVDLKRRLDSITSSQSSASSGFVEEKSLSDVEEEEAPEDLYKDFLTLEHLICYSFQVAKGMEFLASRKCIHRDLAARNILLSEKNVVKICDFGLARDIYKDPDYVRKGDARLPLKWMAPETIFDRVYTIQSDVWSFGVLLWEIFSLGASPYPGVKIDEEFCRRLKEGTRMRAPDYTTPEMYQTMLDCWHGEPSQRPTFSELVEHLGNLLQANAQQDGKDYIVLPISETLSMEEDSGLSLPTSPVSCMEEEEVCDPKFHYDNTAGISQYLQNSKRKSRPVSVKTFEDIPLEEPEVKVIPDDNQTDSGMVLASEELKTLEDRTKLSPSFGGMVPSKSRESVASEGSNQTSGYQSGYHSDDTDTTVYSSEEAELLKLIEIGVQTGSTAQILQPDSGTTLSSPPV

[2] = system: MDA-MB-231; test: Antiproliferative activity against human MDA-MB-231 cells after 3 days by MTT assay; format: functional, cell-based; details: MDA-MB-231, 72 h
Summary of the method: (§1)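 MTT dye-reduction assay: 3×10^3 BAE or 2×10^3 tumour cells in their own growth media were given serial dilutions of compound for 3 days at 37 °C, 5% CO2. MTT (5 mg/ml stock in PBS) was added for 4 h, and formazan was dissolved in 0.04 N HCl/2-propanol and read at 550 nm. IC50 is the concentration giving 50% survival; values are mean ± S.D. of at least three experiments in triplicate.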

[3] = system: BAEC; test: Antiangiogenic activity in BAEC assessed as inhibition of cell migration to extracellular matrix at 1 uM after 7 hrs by wound-healing assay; format: functional; details: Bos taurus
Summary of the method: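 Confluent BAEC monolayers were wounded with a pipette tip to give one 1 mm-wide acellular lane. After washing, cells received complete medium without or with compound. The same fields were photographed at 0 and 7 h. Regrowth into the cell-free area was expressed as % recovered area, mean ± SD, n = 3.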

[4] = system: HL-60; test: Antiproliferative activity against human HL60 cells after 3 days by MTT assay; format: functional, cell-based; details: HL-60, 72 h; summary of the method: as §1
[5] = Antiproliferative activity against BAEC after 3 days by MTT assay; format: functional; details: Bos taurus, 72 h; summary of the method: as §1
[6] = Antiproliferative activity against human HT1080 cells after 3 days by MTT assay; format: functional, cell-based; details: HT-1080, 72 h; summary of the method: as §1
[7] = system: U2OS; test: Antiproliferative activity against human U2OS cells after 3 days by MTT assay; format: functional, cell-based; details: 72 h; summary of the method: as §1
[8] = organism: Danio rerio; test: Toxicity in zebrafish embryo up to 24 hrs by GFP assay; format: organism-based; details: in vivo
[9] = organism: Danio rerio; test: Antiangiogenic activity in zebrafish embryo at 5 uM up to 24 hrs by GFP assay; format: functional
Summary of the method: (§2)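 Embryos of transgenic Zebrafish line TG(fli1:EGFP)y1 were used; a fli-1 promoter drives GFP expression in the endothelium. Embryos were incubated with different compound concentrations, and angiogenesis was assessed by live fluorescence imaging. Data are the percentage of treated embryos showing inhibited angiogenesis.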

[10] = organism: Danio rerio; test: Antiangiogenic activity in zebrafish embryo assessed as inhibition of intersegmental blood vessel growth at 10 uM up to 24 hrs by GFP assay; format: functional, organism-based; summary of the method: as §2
[11] = organism: Danio rerio; test: Antiangiogenic activity in zebrafish embryo up to 24 hrs by GFP assay; format: functional, organism-based; summary of the method: as §2
[12] = system: HT-29; test: Antiproliferative activity against human HT-29 cells after 3 days by MTT assay; format: functional, cell-based; details: HT-29, 72 h; summary of the method: as §1
[13] = system: BAEC; test: Antiangiogenic activity in BAEC assessed as inhibition of capillary tube formation after 7 hrs by matrigel assay; format: functional; details: Bos taurus
Summary of the method: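 BAE cells (5×10^4 per well) in DMEM were seeded on Matrigel (about 10.5 mg/mL) that had polymerized at 37 °C for at least 30 min. Cells were given compound at several amounts and kept at 37 °C, 5% CO2 for 7 h. Cord/tube formation was viewed at 200×. Each concentration was run in duplicate and scored by two independent observers.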

[14] = organism: Danio rerio; test: Antiangiogenic activity in zebrafish embryo at 10 uM up to 24 hrs by GFP assay; format: functional; summary of the method: as §2
[15] = organism: Danio rerio; test: Antiangiogenic activity in zebrafish embryo at 20 uM up to 24 hrs by GFP assay; format: functional; summary of the method: as §2
[16] = system: BAEC; test: Induction of apoptosis in BAEC assessed as chromatin condensation at 0.5 to 1 uM after 14 hrs by Hoechst staining; format: functional; details: Bos taurus
Summary of the method: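 Subconfluent BAE cells on chamber slides were treated for 14 h with the indicated concentrations in complete medium. Cells were then PBS-washed, formalin-fixed and stained with Hoechst for 2 min. Nuclear morphology (chromatin condensation) was examined by fluorescence microscopy.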

SMILES: CCS(=O)(=O)c1ccc(OC)c(Nc2ncc(-c3cc(Br)cc(-c4ccccn4)c3)o2)c1
- IC50 [1]: 202 nM

SMILES: CCS(=O)(=O)c1ccc(OC)c(Nc2ncc(-c3cc(-c4ccccn4)cc(-c4ccccn4)c3)o2)c1
- IC50 [2]: 3990 nM
- inhibition [3]: Active
- IC50 [4]: 17800 nM
- IC50 [1]: 15.1 nM
- IC50 [5]: 370 nM
- IC50 [6]: 2430 nM
- IC50 [7]: 2030 nM
- Activity [8]: Non-toxic
- inhibition (INH) [9]: 7%
- inhibition [10]: Active
- inhibition [11]: Dose-dependent effect
- IC50 [12]: 15200 nM
- inhibition [13]: Dose-dependent effect
- inhibition (INH) [14]: 53%
- inhibition (INH) [15]: 87%
- Activity [16]: Active

SMILES: CCS(=O)(=O)c1ccc(OC)c(Nc2ncc(-c3cc(-c4cccnc4)cc(-c4cccnc4)c3)o2)c1
- IC50 [1]: 170 nM

SMILES: CCS(=O)(=O)c1ccc(OC)c(Nc2ncc(-c3cc(-c4cccnc4)cc(-c4ccccn4)c3)o2)c1
- IC50 [1]: 51.2 nM
